TRPC6 act: mouse TRPC6 channel activation; AID 2550; HEK293-TRPC6 membrane potential dye fluorescence; active compounds read high; B-score at 10 µM; Q61143; 310,000 tested, 0.13% active;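 active = B-score of the integrated fluorescence ratio above library mean plus 3 SD, and starting fluorescence ratio within library mean plus 5 SD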;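 note: higher score means more depolarization so channel activation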
Target sequence (Q61143 whole entry, looked up): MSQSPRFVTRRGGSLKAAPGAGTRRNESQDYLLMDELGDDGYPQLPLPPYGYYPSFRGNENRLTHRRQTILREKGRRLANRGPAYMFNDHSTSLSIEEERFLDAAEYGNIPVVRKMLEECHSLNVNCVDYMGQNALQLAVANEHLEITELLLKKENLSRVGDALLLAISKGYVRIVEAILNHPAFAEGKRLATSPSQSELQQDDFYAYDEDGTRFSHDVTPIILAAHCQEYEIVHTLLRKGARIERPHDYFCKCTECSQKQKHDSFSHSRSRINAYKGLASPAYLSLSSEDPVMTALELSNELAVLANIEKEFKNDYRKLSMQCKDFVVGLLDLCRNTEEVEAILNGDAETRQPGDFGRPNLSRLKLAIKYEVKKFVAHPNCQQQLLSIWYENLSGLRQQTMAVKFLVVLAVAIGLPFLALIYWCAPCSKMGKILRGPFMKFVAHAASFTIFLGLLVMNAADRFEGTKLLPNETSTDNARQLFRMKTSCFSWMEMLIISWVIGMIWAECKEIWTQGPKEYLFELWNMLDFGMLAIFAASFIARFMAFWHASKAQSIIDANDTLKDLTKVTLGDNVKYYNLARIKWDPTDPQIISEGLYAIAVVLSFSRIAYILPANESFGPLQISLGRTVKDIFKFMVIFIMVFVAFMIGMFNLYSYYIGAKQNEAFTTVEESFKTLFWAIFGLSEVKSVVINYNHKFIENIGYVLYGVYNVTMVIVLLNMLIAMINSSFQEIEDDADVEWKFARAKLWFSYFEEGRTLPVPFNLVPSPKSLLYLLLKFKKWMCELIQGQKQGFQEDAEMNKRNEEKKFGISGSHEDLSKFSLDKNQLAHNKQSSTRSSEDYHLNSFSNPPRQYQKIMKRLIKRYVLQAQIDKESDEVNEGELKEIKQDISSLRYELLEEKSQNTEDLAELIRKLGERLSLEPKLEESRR
TRPC4 potent: TRPC4 (mouse) allosteric potentiation | Q9QUQ5 | AID 2227 | HEK293 TRPC4beta/mu-opioid, DAMGO EC20, Fluo-4 Ca2+ flux; active compounds read high | 310,000 tested, 0.42% active | B-score at 10 µM;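 active = B-score of calcium response area above 5 SD of library B-scores, with initial fluorescence ratio within 5 SD of library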;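 note: B-score of integrated fluorescence ratio over time as area under calcium response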
TRPC6 inh: mouse TRPC6 channel inhibition; Q61143; HEK293-TRPC6, membrane potential dye, ACh-evoked depolarization; active compounds read low; B-score at 10 µM; 310,000 tested, 1.1% active; AID 2553;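 active = B-score under library mean minus 3 SD, initial fluorescence not abnormally high, positive integrated signal ratio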;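 note: B-score derived from integrated fluorescence ratio over the kinetic read; more negative B-score means stronger inhibition of depolarization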
TRPC4 act: opens the mouse TRPC4 cation channel. Q9QUQ5. HEK293 TRPC4beta/mu-opioid, Fluo4 calcium fluorescence; active compounds read high. B-score at 10 µM. 310,000 tested, 0.49% active. AID 2237;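 active = B-score above 5 SD of library B-scores, and initial fluorescence ratio not above library mean plus 5 SD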;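 note: positive B-score marks a calcium rise read as TRPC4 activation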
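Assay system: HEK293 stable line with TRPC4beta plus mu-opioid receptor; schedule: 45 min room-temperature Fluo4 loading, 110 s read; technique: kinetic Fluo4 calcium fluorescence; evaluation: integrated baseline-normalised fluorescence ratio, converted to per-well B score; controls: buffer (low) and maximal DAMGO (high)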
TRPC4 inh: blocks the mouse TRPC4 cation channel | B-score at 10 µM | HEK293 TRPC4beta/mu-opioid, DAMGO-evoked Fluo4 calcium flux; active compounds read low | Q9QUQ5 | 300,000 tested, 0.39% active;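 active = B-score over 3 SD under the library average, no early fluorescence shift, positive overall ratio signal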
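Assay system – HEK293 line stably carrying TRPC4beta and mu-opioid receptor · Doses – single dose · Detection – Fluo4 calcium-dye fluorescence, kinetic read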
* = called active by the depositor; i = inactive. Hits are enriched below; roughly 2.3% of the tested compounds scored in any of these assays.

SMILES	TRPC6 act	TRPC4 potent	TRPC6 inh	TRPC4 act	TRPC4 inh
COc1ccc(/C=C2\SC(=O)N(CC(=O)Nc3ccc(F)cc3)C2=O)cc1O	i	11*	i	i	i
O=C(Cc1cccc(F)c1F)NC1CCCN(Cc2ccc(Cl)cc2)C1 (stereo not given)	i	i	i	106*	i
O=C(N/N=C\c1ccc(Cl)s1)C1COc2ccccc2O1 (stereo not given)	i	i	i	70*	i
O=C(O)CCn1cc(C(=O)O)c(-c2ccccc2)n1	i	i	i	i	i
CCC1CN(C(=O)N2CCC(C(=O)NCc3ccc(F)cc3)CC2)c2ccccc2O1 (stereo not given)	i	i	i	i	i
CCN(CC)CCCNCC(=O)Nc1ccc2c(c1)CCC2	i	i	i	i	i
CCCCn1c(N)c(N(CC(C)C)C(=O)CCCc2cccs2)c(=O)[nH]c1=O	i	i	i	i	i
CN1CCCC(C(=O)C(C#N)c2ccccc2)C1 (stereo not given)	i	i	i	i	i
CCCN1CCN(CCCNC(=O)c2ccc(NC(=O)C3=C(C)OCCS3)cc2)CC1	i	i	i	i	i
O=c1[nH]ncc(N2CCN(C(c3ccccc3)c3ccccc3)CC2)c1Cl	i	i	i	i	-9*
Cc1ccc(N2CC(C)Cn3c2nc2c3c(=O)[nH]c(=O)n2C)cc1C (stereo not given)	i	i	i	i	i
CC1CC(C)CN(CCCNS(=O)(=O)c2cc(Br)cc3c2N(C(=O)C2CC2)CC3)C1 (stereo not given)	i	i	i	115*	i
O=C(c1ccc([N+](=O)[O-])s1)N1CCN(c2cccc(Cl)c2)CC1	i	i	i	i	-6*
C=CCOC(=O)C1=C[C@H](c2ccc(C(F)(F)F)cc2)[C@@H](CCCO)[C@H](OCC)O1	i	i	i	i	-5*
COC(=O)C(N)Cc1ccc(O)c(O)c1 (stereo not given)	i	i	i	i	i
c1ccn2cc(C34CC5CC(CC(C5)C3)C4)nc2c1	i	i	i	i	-7*
Cc1cc(C)n(CC(=O)NC2CCCN(Cc3ccc(Cl)cc3)C2)n1 (stereo not given)	i	i	i	50*	i
CCn1c(SC(C)C(=O)Nc2nccs2)nnc1-c1ccncc1 (stereo not given)	i	i	i	i	i
O=C(Cc1cccc(C(F)(F)F)c1)NCc1ccc(Cl)cc1	i	i	i	i	i
CC(C)N=C1NN=C(c2ccc(Cl)c(Cl)c2)CS1	i	i	i	i	i
CCn1c2ccccc2c2cc(CNCCCN3CCOCC3)ccc21	i	i	-6.3*	i	i
CN(CCc1ccccn1)C(=S)Nc1cccc(S(=O)(=O)N(C)C)c1	i	i	i	101*	i
Cc1cccc(N2CCN(C(=O)c3ccc(N4CCCC4=O)cc3)CC2C)c1 (stereo not given)	i	i	i	i	i
CCOc1ccc(/C=C/C2=Cc3c(sc(NC(=O)CSc4n[nH]c(N)n4)c3C#N)C(C)(C)C2)cc1	i	17*	i	i	i
CCCOc1ccc(C(=O)NCC(c2cccs2)N(C)C)cc1OC (stereo not given)	i	i	i	i	i
SMILES	TRPC6 act	TRPC4 potent	TRPC6 inh	TRPC4 act	TRPC4 inh
O=C(N/N=C/c1cccc2ccccc12)c1ccccc1Cl	i	10*	i	i	i
O=C(NCc1ccccn1)c1ccc(Cl)c(NC2=NC3CS(=O)(=O)CC3S2)c1 (stereo not given)	i	i	i	i	i
COc1ccc(C(=O)NC2CCN(CC(=O)NCc3ccccc3)CC2)cc1	i	i	i	i	i
CC(=O)c1ccc(N2CCN(C(=O)/C=C/c3ccc(S(=O)(=O)NCc4ccco4)cc3)CC2)cc1	i	12*	i	i	i
O=c1[nH]cnc2c1N=C(c1cccc([N+](=O)[O-])c1)CC(c1ccccc1)N2 (stereo not given)	i	i	i	i	i
COc1cccc(CN2CCNC(=O)C2CC(=O)N(C)C2CCCCC2)c1OC (stereo not given)	i	i	i	i	i
COc1ccc2nc(C)c(C(N)=O)cc2c1	i	i	i	i	i
COc1ccc(-c2cc(C3CCN(c4cc(Cl)nc(N)n4)CC3)[nH]n2)cc1	i	38*	i	i	i
CCCN(CCC)CCCNS(=O)(=O)c1cc(Br)cc2c1N(C(C)=O)CC2	i	i	i	62*	i
CSc1ccc(CN2CCC(CO)(CCOc3ccccc3)CC2)cc1	i	i	i	i	i
CCOC(=O)C1=NN(C(=O)COc2ccccc2)C(O)(c2ccc(Br)cc2)C1 (stereo not given)	i	i	i	47*	i
CCSC(C)CC1C/C(=N/O)c2c(CC)noc2C1 (stereo not given)	i	i	i	i	i
CCCC(O)(CCN1CCOCC1)c1ccc(Cl)cc1 (stereo not given)	i	i	i	i	i
OCC1(CCCc2ccccc2)CCN(Cc2ccc(F)cc2)CC1	i	i	i	i	i
Cc1cc(NC(=O)C(C)SCC(=O)O)no1 (stereo not given)	i	i	i	i	i
O=C(NCc1ccccc1)C1=C[C@H](c2ccccc2)C[C@H](OCc2ccc(CO)cc2)O1	i	i	i	176*	i
COc1ccc(OC)c(Nc2cc(C)nc3nc(C)nn23)c1	i	i	i	i	i
COc1ccc(-n2cc(CNCCc3ncc(C)[nH]3)c(-c3ccccc3Cl)n2)cc1	i	i	i	148*	i
CCOC(=O)C1(CC2CC2)CCN(Cc2cn[nH]c2-c2cccc(F)c2)CC1	i	i	i	i	i
COc1ccc(C(CNC(=O)C2CCN(S(=O)(=O)c3ccc(F)cc3)CC2)N(C)C)cc1 (stereo not given)	i	i	i	137*	i
COc1ccc2[nH]c(=O)c(CN(C(=O)c3ccco3)C3CCCCC3)cc2c1	i	10*	i	i	i
CC(C)c1ccc(OCC(=O)Nc2c3c(nn2C(C)(C)C)CS(=O)(=O)C3)cc1	i	i	i	i	i
Cc1ccc(-n2cc(CN3CCN(Cc4nccn4C)CC3)c(-c3ccc(F)cc3)n2)cc1	i	i	i	i	i
CCOC(=O)Cc1csc(NC(=O)NC2(C(F)(F)F)Oc3ccc(Cl)cc3O2)n1 (stereo not given)	i	i	i	i	i
CCn1cc(/C=N\NC(=O)c2cc(-c3ccccc3OC)nc3ccccc23)c(C)n1	i	i	i	i	i

Screening results from PubChem.
